These results are taken from ChEMBL document CHEMBL1122532, “[(Aminomethyl)aryloxy]acetic acid esters. A new class of high-ceiling diuretics. 2. Modifications of the oxyacetic side chain” (J Med Chem, 1984).

As a reminder, the IC50 is the concentration at which inhibition is half-maximal. Low readings indicate greater potency in that assay, high ones weaker potency in that assay.

Active and inactive are the calls of the source. The calls are words filed in the database; no cut-off is given here.

The test system of data set [1] is Rattus norvegicus. In words: Oral dose necessary to produce an excretion of 2 mequiv of Na+/kg in the rat urine in the 4-h period after peroral administration; Inactive. The data set is classed as ADME, organism-based. Particulars: in vivo. The essentials: (§1)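 Rats dosed orally. Urinary Na⁺ was measured over the 4 h after dosing. ED₂ is the oral dose (mg/kg) giving excretion of 2 mequiv Na⁺/kg in that period.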

In data set [2] the test system is Rattus norvegicus. In words: Oral dose necessary to produce an excretion of 2 mequiv of Na+/kg in the rat urine in the 4-h period after peroral administration. The data set is classed as ADME, organism-based. Conditions: in vivo. The essentials:
as §1

Data set [3] has as its system Canis familiaris. The data set can be described thus: Oral dose in mg/kg necessary to produce an excretion of 5 mequiv of Na+/kg in the dog urine during 6-h period after dosing. Particulars: in vivo.
A further data set concerns frog. The data set can be described thus: Dose required for 50% inhibition of chloride transport in frog cornea was evaluated; No inhibition. The data set is classed as functional, tissue-based.
For data set [4], the species on record is Canis familiaris. The data set can be described thus: Relative amount of acid ([4-(3-Aminomethyl-4-hydroxy-benzoyl)-2,3-dichloro-phenoxy]-acetic acid;) appearing in dog plasma was reported. The data set is classed as functional, Canis lupus familiaris.
A short description of data set [5]: Dose required for 50% inhibition of chloride transport in frog cornea was evaluated. The class given is functional.
In data set [6] the test system is Rattus norvegicus. In words: Oral dose necessary to produce an excretion of 2 mequiv of Na+/kg in the rat urine in the 4-h period after peroral administration; inactive. Conditions: in vivo. The data set is classed as ADME, organism-based. The essentials:
as §1

As to `Cl.N#CCOc1ccc(C(=O)c2ccc(O)c(CN)c2)c(Cl)c1Cl`, the ED2 result in the data set with Rattus norvegicus [1] was “Not Active”.

As for `Cl.NCCOc1ccc(C(=O)c2ccc(O)c(CN)c2)c(Cl)c1Cl`, the ED2 in the data set on Rattus norvegicus [2] is 16.2 mg/kg. In addition, the ED5 in the data set with Canis familiaris [3] turned out to be 8 mg/kg. In the data set with frog, the Inhibition result is “inactive”. The molecule also registered a Relative amount in the data set listed under Canis familiaris [4] of 25%.

On to `CCOC(=O)C(C)Oc1ccc(C(=O)c2ccc(O)c(CN)c2)c(Cl)c1Cl.Cl` (stereo unspecified), for which, in the data set on Rattus norvegicus [2], the ED2 was 19.5 mg/kg.

`CCOC(=O)CSc1ccc(Oc2ccc(O)c(CN)c2)c(Cl)c1Cl.Cl`: the ED2 in the data set on Rattus norvegicus [2] amounted to 1.22 mg/kg.

For `CCOC(=O)c1ccc(Oc2ccc(O)c(CN)c2)c(Cl)c1Cl.Cl`, in the data set on Rattus norvegicus [1], the ED2 entry is recorded as “Not Active”.

On to `Cl.NCc1cc(C(=O)c2ccc(OCCO)c(Cl)c2Cl)ccc1O`, for which the ED2 in the data set with Rattus norvegicus [2] is 1 mg/kg. Moreover, in the data set with Canis familiaris [3], the ED5 is 5.5 mg/kg. In the data set on frog, the Inhibition result is “inactive”. Besides, the Relative amount in the data set listed under Canis familiaris [4] came to 13%.

Regarding `CCOC(=O)COc1ccc(C(=O)c2ccc(O)c(CN)c2)c(Cl)c1Cl.Cl`, the ED2 with Rattus norvegicus [2] was 2.5 mg/kg. For the same molecule, in the data set with Canis familiaris [3], the ED5 came to 1 mg/kg. This molecule also registered an IC50 in data set [5] of 14.6 µM. In the data set listed under Canis familiaris [4], this molecule gave a Relative amount of 100%.

Turning to `CCOC(=O)COc1ccc(Oc2ccc(O)c(CN)c2)c(Cl)c1Cl.Cl`, the ED2 in the data set with Rattus norvegicus [2] stood at 0.8 mg/kg.

Take `CCOC(=O)C(C)(C)Oc1ccc(C(=O)c2ccc(O)c(CN)c2)c(Cl)c1Cl.Cl`: in the data set on Rattus norvegicus [6], the ED2 entry was “Not Active”.

For `CCOC(=O)Cc1ccc(Oc2ccc(O)c(CN)c2)c(Cl)c1Cl.Cl`, the ED2 in the data set on Rattus norvegicus [2] is 21.5 mg/kg.

In the case of `CC(=O)COc1ccc(C(=O)c2ccc(O)c(CN)c2)c(Cl)c1Cl.Cl`, in the data set with Rattus norvegicus [2], the ED2 was 28.5 mg/kg.

For `Cl.NCc1cc(C(=O)c2ccc(OCC(=O)O)c(Cl)c2Cl)ccc1O`, the ED5 in the data set with Canis familiaris [3] is 0.71 mg/kg. The same molecule yielded an IC50 in data set [5] of 8.4 µM. Moreover, the ED2 entry in the data set with Rattus norvegicus [1] was “Not Active”.

For `CCOC(=O)C1Cc2cc(C(=O)c3ccc(O)c(CN)c3)c(Cl)c(Cl)c2O1` (stereo unspecified), in the data set on Rattus norvegicus [2], the ED2 is 0.11 mg/kg.

Consider `Cl.NCc1cc(C(=O)c2ccc(OCC(N)=O)c(Cl)c2Cl)ccc1O`, for which the ED2 in the data set on Rattus norvegicus [2] amounted to 17 mg/kg. In addition, the ED5 in the data set on Canis familiaris [3] worked out at 0.7 mg/kg. This molecule also returned a concentration for half-maximal inhibition (IC50) in data set [5] of 16.5 µM. The Relative amount in the data set filed under Canis familiaris [4] came out at 67%.

On to `CCOC(=O)CCCOc1ccc(Oc2ccc(O)c(CN)c2)c(Cl)c1Cl.Cl`, for which, in the data set on Rattus norvegicus [2], the ED2 was determined as 13.5 mg/kg.

`COc1ccc(C(=O)c2ccc(O)c(CN)c2)c(Cl)c1Cl.Cl`: the ED2 entry in the data set on Rattus norvegicus [1] is “Not Active”.

`CCOC(=O)CCc1ccc(Oc2ccc(O)c(CN)c2)c(Cl)c1Cl.Cl`: in the data set with Rattus norvegicus [2], the ED2 is 10.7 mg/kg.
